Measurements taken from ChEMBL document CHEMBL1121415, “Inhibition of histamine-induced gastric secretion by flavone-6-carboxylic acids” (1980).
Several values for one entry are separate records, joined by “and”; a condition that tells them apart may be missing. Identical values can stand only once.

What was measured:
Assay type in all cases: functional
Rattus norvegicus [1] = assay: Inhibition of histamine-induced gastric acid secretion in the rat following 80 mg/kg s.c. administration.; conditions: Stomach, sc
How it was run: (§1)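 Compound was given subcutaneously at 1 mL/kg to 48-h-fasted rats in groups of 10; controls received saline. Pylorus ligation under ether followed 30 min later. Histamine 2.5 mg/kg sc was given at 15-min intervals for 3 h. Gastric juice was titrated with 0.02 N NaOH to pH 7.0 to give total acid output, expressed as % mean inhibition vs controls, with ANOVA.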

Rattus norvegicus [2] = assay: The compound was tested for its ability to inhibit histamine-induced gastric acid secretion in the rat at a dose of 70 mg/kg, sc; conditions: Stomach, route subcutaneous; how it was run: as §1
Rattus norvegicus [3] = assay: The compound was tested for its ability to inhibit histamine-induced gastric acid secretion in the rat at a dose of 76 mg/kg, sc; conditions: Stomach, route subcutaneous; how it was run: as §1
Rattus norvegicus [4] = assay: Determined as […] and at 50 mg/kg peroral dose; conditions: route oral
How it was run: (§2)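 Rats fasted 48 h with water ad libitum, in groups of 10, were dosed orally by gavage at 1 mL/kg; controls received saline. After 30 min, under ether, the pylorus was ligated. Histamine 2.5 mg/kg sc was given right after surgery and every 15 min for 3 h. Gastric juice was titrated with 0.02 N NaOH to pH 7.0 ± 0.1 as mequiv H+/100 g. Mean % inhibition vs controls was tested by ANOVA.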

Rattus norvegicus [5] = assay: Gastric juice volume when tested orally in rat ligated stomach preparation at 200 mg/kg peroral dose; conditions: route oral
How it was run: (§3)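 Orally gavaged rats (1 mL/kg; saline controls; 48-h fast, groups of 10) had pylorus ligation under ether 30 min post-dose. They then received histamine 2.5 mg/kg sc every 15 min for 3 h. At sacrifice, stomach contents were aspirated and the gastric juice volume in mL was recorded. Results are given as mean ± SD.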

Rattus norvegicus [6] = assay: % inhibition in total acid secretion when tested orally in rat ligated stomach preparation at 100 mg/kg peroral dose; conditions: route oral; how it was run: as §2
Rattus norvegicus [7] = assay: Determined as […] and at 200 mg/kg peroral dose; conditions: route oral; how it was run: as §2
Rattus norvegicus [8] = assay: Gastric juice volume when tested orally in rat ligated stomach preparation at 100 mg/kg peroral dose; conditions: route oral; how it was run: as §3
Rattus norvegicus [9] = assay: % inhibition in total acid secretion when tested orally in rat ligated stomach preparation at 200 mg/kg peroral dose; conditions: route oral; how it was run: as §2
Rattus norvegicus [10] = assay: Determined as […] and at 100 mg/kg peroral dose; conditions: route oral; how it was run: as §2
Rattus norvegicus [11] = assay: Gastric juice volume when tested orally in rat ligated stomach preparation at 150 mg/kg peroral dose; conditions: route oral; how it was run: as §3
Rattus norvegicus [12] = assay: Determined as […] and at 150 mg/kg peroral dose; conditions: route oral; how it was run: as §2
Rattus norvegicus [13] = assay: Gastric juice volume when tested orally in rat ligated stomach preparation at 50 mg/kg peroral dose; conditions: route oral; how it was run: as §3
Rattus norvegicus [14] = assay: The compound was tested for its ability to inhibit histamine-induced gastric acid secretion in the rat at a dose of 60 mg/kg, sc; conditions: Stomach, route subcutaneous; how it was run: as §1
Rattus norvegicus [15] = assay: The compound was tested for its ability to inhibit histamine-induced gastric acid secretion in the rat at a dose of 66 mg/kg, sc; conditions: Stomach, route subcutaneous; how it was run: as §1
Rattus norvegicus [16] = assay: The compound was tested for its ability to inhibit histamine-induced gastric acid secretion in the rat at a dose of 90 mg/kg, sc; conditions: Stomach, route subcutaneous; how it was run: as §1
Rattus norvegicus [17] = assay: % inhibition in total acid secretion when tested orally in rat ligated stomach preparation at 150 mg/kg peroral dose; conditions: route oral; how it was run: as §2
Rattus norvegicus [18] = assay: % inhibition in total acid secretion when tested orally in rat ligated stomach preparation at 75 mg/kg peroral dose; conditions: route oral; how it was run: as §2
Rattus norvegicus [19] = assay: Gastric juice volume when tested orally in rat ligated stomach preparation at 75 mg/kg peroral dose; conditions: route oral; how it was run: as §3
Rattus norvegicus [20] = assay: Determined as […] and at 75 mg/kg peroral dose; conditions: route oral; how it was run: as §2

## COc1ccc(-c2oc3ccc(C(=O)O)cc3c(=O)c2OC)cc1
Rattus norvegicus [1]
  inhibition in vivo at 80 mg/kg: 22%

## CS(=O)(=O)c1ccc(-c2cc(=O)c3cc(C(=O)O)ccc3o2)cc1
Rattus norvegicus [2]
  inhibition in vivo at 70 mg/kg: 41%

## CC(C)c1ccc(-c2oc3ccc(C(=O)O)cc3c(=O)c2O)cc1
Rattus norvegicus [1]
  inhibition in vivo at 80 mg/kg: 24%

## O=C(O)c1ccc2oc(-c3ccccc3Br)c(O)c(=O)c2c1
Rattus norvegicus [1]
  inhibition in vivo at 80 mg/kg: 22%

## CCCCCCOc1ccc(-c2oc3ccc(C(=O)O)cc3c(=O)c2OC)cc1
Rattus norvegicus [3]
  inhibition in vivo at 76 mg/kg: -12%

## CCCCCCc1ccc(-c2cc(=O)c3cc(C(=O)O)ccc3o2)cc1
Rattus norvegicus [1]
  inhibition in vivo at 80 mg/kg: 2%

## Cc1ccc(-c2oc3ccc(C(=O)O)cc3c(=O)c2OC(C)C)cc1
Rattus norvegicus [1]
  inhibition in vivo at 80 mg/kg: 8%

## O=C(O)c1ccc2oc(-c3ccc(Cl)cc3)c(O)c(=O)c2c1
Rattus norvegicus [1]
  inhibition in vivo at 80 mg/kg: -19%

## COc1ccc(-c2oc3ccc(C(=O)O)cc3c(=O)c2O)cc1
Rattus norvegicus [1]
  inhibition in vivo at 80 mg/kg: 24%

## O=C(O)c1ccc(-c2oc3ccc(C(=O)O)cc3c(=O)c2O)cc1
Rattus norvegicus [1]
  inhibition in vivo at 80 mg/kg: 23%

## COc1ccc(-c2oc3ccc(C(=O)O)cc3c(=O)c2OC(C)C)cc1
Rattus norvegicus [4]
  mequiv of HCl: 0.238
Rattus norvegicus [5]
  Volume: 3.68 mL
Rattus norvegicus [6]
  Inhibition: 4% and 9%
Rattus norvegicus [7]
  mequiv of HCl: 0.101
Rattus norvegicus [8]
  Volume: 5.16 mL
Rattus norvegicus [9]
  Inhibition: 34% and 59%
Rattus norvegicus [10]
  mequiv of HCl: 0.226
Rattus norvegicus [11]
  Volume: 4.8 mL
Rattus norvegicus [12]
  mequiv of HCl: 0.161
Rattus norvegicus [1]
  inhibition in vivo at 80 mg/kg: 35%
Rattus norvegicus [13]
  Volume: 5.13 mL

## COc1c(-c2ccc(Cl)cc2)oc2ccc(C(=O)O)cc2c1=O
Rattus norvegicus [1]
  inhibition in vivo at 80 mg/kg: 34%

## COc1ccc(-c2cc(=O)c3cc(C(=O)O)ccc3o2)cc1
Rattus norvegicus [1]
  inhibition in vivo at 80 mg/kg: 13%

## Cc1ccc(-c2oc3ccc(C(=O)O)cc3c(=O)c2O)cc1
Rattus norvegicus [1]
  inhibition in vivo at 80 mg/kg: -6%

## CCOc1ccc(-c2oc3ccc(C(=O)O)cc3c(=O)c2OC(C)C)cc1
Rattus norvegicus [14]
  inhibition in vivo at 60 mg/kg: 18%

## Cc1ccccc1-c1oc2ccc(C(=O)O)cc2c(=O)c1O
Rattus norvegicus [1]
  inhibition in vivo at 80 mg/kg: 15%

## O=C(O)c1ccc2oc(-c3ccc(F)cc3)cc(=O)c2c1
Rattus norvegicus [1]
  inhibition in vivo at 80 mg/kg: 21%

## CC(C)Oc1c(-c2ccc(C(C)C)cc2)oc2ccc(C(=O)O)cc2c1=O
Rattus norvegicus [1]
  inhibition in vivo at 80 mg/kg: 20%

## COc1c(-c2ccc(F)cc2)oc2ccc(C(=O)O)cc2c1=O
Rattus norvegicus [2]
  inhibition in vivo at 70 mg/kg: 4%

## COc1c(-c2ccc(C)cc2)oc2ccc(C(=O)O)cc2c1=O
Rattus norvegicus [1]
  inhibition in vivo at 80 mg/kg: 4%

## COc1cccc(-c2oc3ccc(C(=O)O)cc3c(=O)c2OC(C)C)c1
Rattus norvegicus [15]
  inhibition in vivo at 66 mg/kg: 12%

## CC(C)c1ccc(-c2cc(=O)c3cc(C(=O)O)ccc3o2)cc1
Rattus norvegicus [1]
  inhibition in vivo at 80 mg/kg: 19%

## CCCCCCOc1ccc(-c2oc3ccc(C(=O)O)cc3c(=O)c2O)cc1
Rattus norvegicus [1]
  inhibition in vivo at 80 mg/kg: -11%

## COc1cc(-c2oc3ccc(C(=O)O)cc3c(=O)c2O)cc(OC)c1OC
Rattus norvegicus [1]
  inhibition in vivo at 80 mg/kg: 24%

## COc1c(-c2ccc(C(C)C)cc2)oc2ccc(C(=O)O)cc2c1=O
Rattus norvegicus [1]
  inhibition in vivo at 80 mg/kg: 18%

## C/N=C(\S)NCCCCc1c[nH]cn1 [BURIMAMIDE]
Rattus norvegicus [16]
  inhibition in vivo at 90 mg/kg: 49%

## CNC(=S)NCCSCc1[nH]cnc1C [METIAMIDE]
Rattus norvegicus [17]
  inhibition in vivo at 150 mg/kg: 76%
Rattus norvegicus [18]
  inhibition in vivo at 75 mg/kg: 46%
Rattus norvegicus [19]
  Volume: 2.99 mL
Rattus norvegicus [20]
  mequiv of HCl: 0.148
Rattus norvegicus [11]
  Volume: 1.7 mL
Rattus norvegicus [12]
  mequiv of HCl: 0.064
